≈ marks a conversion by molar mass, not a printed value. Calls of active or inactive are those of the source. No cut-off for these calls is given here.
Assays:
[1] = test system: Staphylococcus aureus; experiment: Antimicrobial activity against Staphylococcus aureus NCTC 4163 after 18 hrs by twofold serial microdilution method; type: functional; conditions: NCTC 4163, 18 h
[2] = test system: Staphylococcus aureus; experiment: Antimicrobial activity against hospital methicillin-resistant Staphylococcus aureus 522/11 after 18 hrs by twofold serial microdilution method; type: functional; conditions: 522/11, 18 h
Summary of the method: (§1)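 Twofold serial microdilution in Mueller-Hinton broth. Compound stock was made in DMSO and diluted in sterile water. Tested range was 0.125–512 µg/mL. Final inoculum was 10^5 CFU/mL. Plates were incubated 18 h at 35 °C. MIC is the lowest concentration preventing visible growth.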

[3] = test system: Staphylococcus aureus; experiment: Antimicrobial activity against hospital methicillin-resistant Staphylococcus aureus 573/11 after 18 hrs by twofold serial microdilution method; type: functional; conditions: 573/11, 18 h; summary of the method: as §1
[4] = test system: Vaccinia virus; experiment: Antiviral activity against Human Vaccinia virus ATCC VR-1549 infected in African green monkey Vero 76 cells assessed as reduction of virus-plaque formation after 3 days by crystal violet staining; type: functional, organism-based; conditions: Orthopoxvirus vaccinia, ATCC VR-1549, Vero, 72 h
[5] = test system: Staphylococcus epidermidis; experiment: Antimicrobial activity against hospital methicillin-resistant Staphylococcus epidermidis 16/04 after 18 hrs by twofold serial microdilution method; type: functional; conditions: 16/04, 18 h; summary of the method: as §1
[6] = test system: Staphylococcus epidermidis; experiment: Antimicrobial activity against hospital methicillin-resistant Staphylococcus epidermidis 63/04 after 18 hrs by twofold serial microdilution method; type: functional; conditions: 63/04, 18 h; summary of the method: as §1
[7] = test system: Mycobacterium tuberculosis; experiment: Antimycobacterial activity against drug-sensitive Mycobacterium tuberculosis Spec. 192; type: functional
Summary of the method: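 Classical test-tube successive-dilution method in Youmans' modification of Proskauer and Beck liquid medium with 10% bovine serum. Inoculum came from 14-day cultures. DMSO stock was 10 mg/mL, diluted geometrically in medium. Tubes were incubated at 37 °C. Concentrations tested were 3.1, 6.2, 12.5, 25, 50 and 100 µg/ml. MIC is the minimum concentration inhibiting growth relative to compound-free tubes.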

[8] = test system: Bacillus cereus; experiment: Antimicrobial activity against Bacillus cereus ATCC 11778 at 400 ug after 18 hrs by disc-diffusion method; type: functional; conditions: ATCC 11778, 18 h, read-out: IZ
Summary of the method: (§2)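 Disc diffusion on Mueller-Hinton II agar per CLSI; 9 mm paper discs loaded with 400 µg compound from DMSO solution, dried, placed on agar; growth inhibition zone diameter read after 18 h at 35°C.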

[9] = test system: Staphylococcus aureus; experiment: Antimicrobial activity against Staphylococcus aureus ATCC 25923 after 18 hrs by twofold serial microdilution method; type: functional; conditions: ATCC 25923, 18 h
[10] = test system: Micrococcus luteus; experiment: Antimicrobial activity against Micrococcus luteus ATCC 10240 at 400 ug after 18 hrs by disc-diffusion method; type: functional; summary of the method: as §2
[11] = test system: Staphylococcus aureus; experiment: Antimicrobial activity against hospital methicillin-resistant Staphylococcus aureus 57/05 after 18 hrs by twofold serial microdilution method; type: functional; conditions: 57/05, 18 h; summary of the method: as §1
[12] = test system: Staphylococcus aureus; experiment: Antimicrobial activity against hospital methicillin-resistant Staphylococcus aureus 81/05 after 18 hrs by twofold serial microdilution method; type: functional; conditions: 81/05, 18 h; summary of the method: as §1
[13] = test system: Staphylococcus aureus; experiment: Antimicrobial activity against Staphylococcus aureus ATCC 29213 after 18 hrs by twofold serial microdilution method; type: functional; conditions: ATCC 29213, 18 h
[14] = test system: Staphylococcus aureus; experiment: Antimicrobial activity against hospital methicillin-resistant Staphylococcus aureus 80/05 after 18 hrs by twofold serial microdilution method; type: functional; conditions: 80/05, 18 h; summary of the method: as §1
[15] = test system: Human alphaherpesvirus 1; experiment: Antiviral activity against Human herpesvirus 1 KOS ATCC VR-1493 infected in African green monkey Vero 76 cells assessed as reduction of virus-plaque formation after 3 days by crystal violet staining; type: functional, organism-based; conditions: Human alphaherpesvirus 1, KOS ATCC VR1493, Vero, 72 h
Summary of the method: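 Plaque reduction: Vero-76 at 2x10^5 cells/well grown to confluent monolayers, infected 2 h at 50–100 PFU/well; after removing unadsorbed virus, overlay of D-MEM, 1% inactivated FBS, 0.75% methylcellulose with or without serial compound dilutions; 3 days at 37°C, fixed and stained with crystal violet in 50% ethanol, plaques counted; EC50 by linear regression.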

[16] = test system: Human immunodeficiency virus 1; experiment: Antiviral activity against HIV1 3B infected in human MT4 cells assessed as protection against virus-induced cytopathogenicity by MTT assay; type: functional, organism-based; conditions: Human immunodeficiency virus 1, 3B
[17] = test system: Staphylococcus epidermidis; experiment: Antimicrobial activity against hospital methicillin-resistant Staphylococcus epidermidis 24/04 after 18 hrs by twofold serial microdilution method; type: functional; conditions: 24/04, 18 h; summary of the method: as §1
[18] = test system: Mammalian orthoreovirus 1; experiment: Antiviral activity against Reovirus type-1 ATCC VR-214 infected in BHK cells assessed as protection against virus-induced cytopathogenicity after 3 to 4 days by MTT assay; type: functional, cell-based; conditions: Mammalian orthoreovirus 1, ATCC VR-214, BHK
Summary of the method: (§3)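 Cells seeded in 96-well plates (BHK 5x10^4, MDBK 3x10^4 cells/well), grown overnight to confluence, infected at m.o.i. 0.01 (BHK for Reo-1, MDBK for BVDV); serial compound dilutions in maintenance medium with 0.5% inactivated FBS added after 1 h; viability by MTT after 3–4 days at 37°C; EC50 for 50% protection by linear regression.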

[19] = test system: Staphylococcus epidermidis; experiment: Antimicrobial activity against hospital methicillin-resistant Staphylococcus epidermidis 31/04 after 18 hrs by twofold serial microdilution method; type: functional; conditions: 31/04, 18 h; summary of the method: as §1
[20] = test system: Staphylococcus aureus; experiment: Ratio of ciprofloxacin MIC to compound MIC for hospital methicillin-resistant Staphylococcus aureus 57/05 after 18 hrs by twofold serial microdilution method; type: functional
Summary of the method: (§4)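 Ratio of MICs for ciprofloxacin and test agent, each from twofold serial broth microdilution in Mueller-Hinton broth following CLSI guidelines. DMSO stock was diluted in sterile water to 0.125–512 µg/mL, with a final inoculum of 10^5 CFU/mL.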

[21] = Cytotoxicity against human MT4 cells; type: cell-based
[22] = test system: Staphylococcus aureus; experiment: Ratio of ciprofloxacin MIC to compound MIC for hospital methicillin-resistant Staphylococcus aureus 573/11 after 18 hrs by twofold serial microdilution method; type: functional; summary of the method: as §4
[23] = Antiviral activity against Bovine viral diarrhea virus 1-NADL ATCC VR-534 infected in MDBK cells assessed as protection against virus-induced cytopathogenicity after 3 to 4 days by MTT assay; type: functional, cell-based; conditions: Bovine viral diarrhea virus isolates and strains, ATCC VR-534, MDBK; summary of the method: as §3
[24] = test system: Staphylococcus epidermidis; experiment: Antimicrobial activity against Staphylococcus epidermidis ATCC 35984 at 400 ug after 18 hrs by disc-diffusion method; type: functional; summary of the method: as §2
[25] = test system: Poliovirus 1; experiment: Antiviral activity against Poliovirus type 1 ATCC VR-1562 infected in African green monkey Vero 76 cells assessed as reduction of virus-plaque formation after 2 days by crystal violet staining; type: functional, organism-based; conditions: Enterovirus C, ATCC VR-1562, Vero, 48 h
[26] = test system: Staphylococcus epidermidis; experiment: Antimicrobial activity against hospital methicillin-resistant Staphylococcus epidermidis 76/04 after 18 hrs by twofold serial microdilution method; type: functional; conditions: 76/04, 18 h; summary of the method: as §1
[27] = test system: Staphylococcus epidermidis; experiment: Antimicrobial activity against Staphylococcus epidermidis ATCC 12228 after 18 hrs by twofold serial microdilution method; type: functional; conditions: ATCC 12228, 18 h
[28] = test system: Staphylococcus aureus; experiment: Antimicrobial activity against Staphylococcus aureus ATCC 29213 at 400 ug after 18 hrs by disc-diffusion method; type: functional; conditions: ATCC 29213, 18 h, read-out: IZ; summary of the method: as §2
[29] = test system: Staphylococcus epidermidis; experiment: Ratio of ciprofloxacin MIC to compound MIC for hospital methicillin-resistant Staphylococcus epidermidis 23/04 after 18 hrs by twofold serial microdilution method; type: functional; summary of the method: as §4

| SMILES | MIC [1] [µg/mL] | MIC [2] [µg/mL] | MIC [3] [µg/mL] | EC50 [4] [µM] | MIC [5] [µg/mL] | MIC [6] [µg/mL] | MIC [7] [µg/mL] | zone of inhibition at 400 µg/disc [8] [mm] | MIC [9] [µg/mL] | MIC [11] [µg/mL] | MIC [12] [µg/mL] | MIC [13] [µg/mL] | MIC [14] [µg/mL] | EC50 [15] [µM] | EC50 [16] [µM] | MIC [17] [µg/mL] | EC50 [18] [µM] | MIC [19] [µg/mL] | Ratio [20] | CC50 [21] [µM] | also measured |
| --- | --- | --- | --- | --- | --- | --- | --- | --- | --- | --- | --- | --- | --- | --- | --- | --- | --- | --- | --- | --- | --- |
| FC(F)(F)c1cccc(NC(=S)Nc2cccc(Br)c2)c1 | 1 (≈ 2.67 µM) | 0.5 (≈ 1.33 µM) | 0.25 (≈ 0.666 µM) | > 14 | 2 (≈ 5.33 µM) | 1 (≈ 2.67 µM) | > 100 | 24 | 1 (≈ 2.67 µM) | 1 (≈ 2.67 µM) | 1 (≈ 2.67 µM) | 1 (≈ 2.67 µM) | 0.5 (≈ 1.33 µM) | > 14 | > 9.2 | 4 (≈ 10.7 µM) | > 10 | 2 (≈ 5.33 µM) | 128 | 9.2 | zone of inhibition at 400 µg/disc ([10]; ATCC 10240, 18 h, read-out: IZ): 30 mm; Ratio [22]: 128; EC50 [23]: > 10 µM; zone of inhibition at 400 µg/disc ([24]; ATCC 35984, 18 h, read-out: IZ): 27 mm; EC50 [25]: > 14 µM; MIC [26]: 1 µg/mL (≈ 2.67 µM); MIC [27]: 2 µg/mL (≈ 5.33 µM); zone of inhibition at 400 µg/disc [28]: 29 mm; Ratio [29]: 128 |
| FC(F)(F)c1cccc(NC(=S)Nc2ccc(Cl)cc2)c1 | 8 (≈ 24.2 µM) | 16 (≈ 48.4 µM) | 8 (≈ 24.2 µM) | > 11 | 16 (≈ 48.4 µM) | 16 (≈ 48.4 µM) | > 100 | 12 | 8 (≈ 24.2 µM) | 16 (≈ 48.4 µM) | 16 (≈ 48.4 µM) | 8 (≈ 24.2 µM) | 16 (≈ 48.4 µM) | > 11 | > 6.8 | 16 (≈ 48.4 µM) | > 10 | 16 (≈ 48.4 µM) | 128 | 6.8 | inhibition zone (IZ) [10]: inactive; Ratio [22]: 128; EC50 [23]: > 17 µM; inhibition zone (IZ) [24]: inactive; EC50 [25]: > 11 µM; MIC [26]: 8 µg/mL (≈ 24.2 µM); MIC [27]: 8 µg/mL (≈ 24.2 µM); zone of inhibition at 400 µg/disc [28]: 12 mm; Ratio [29]: 128 |

Source: ChEMBL document CHEMBL3616436, “Synthesis, cytotoxicity and antimicrobial activity of thiourea derivatives incorporating 3-(trifluoromethyl)phenyl moiety” (Eur J Med Chem, 2015)
